Data as given in ChEMBL document CHEMBL1124456, “Synthesis and structure-activity relationship of substituted tetrahydro- and hexahydro-1,2-benzisothiazol-3-one 1,1-dioxides and thiadiazinones: potential anxiolytic agents” (J Med Chem, 1989).
Calls of active or inactive are those of the source. The calls are words filed in the database; no cut-off is given here.

Key:
[1] = tested on: Rattus norvegicus; assay: In vivo ability (10.0 mg/kg) was to elicit serotonin syndrome in rat; type: functional
Summary of the method: (§1)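 Rat in vivo test adapted from published serotonin syndrome methods. Agents given ip; 5-MeO-DMT at 3.0 mg/kg ip was used to elicit the syndrome. Behaviour rated and reported as mean total score (±SEM).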

[2] = organism: Rattus norvegicus; assay: (§2) Antipsychotic activity was evaluated from the ability to block discrete trial conditioned avoidance response (CAR) of rats; type: functional
Summary of the method: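 Male CD rats (about 400–450 g) trained in discrete-trial avoidance. Compound given ip or po 30 min before testing, at 20 or 40 mg/kg or over a dose range, with at least five rats per dose. Intertrial, avoidance, escape and no-response trials were recorded. Avoidance block is the percentage of trials without avoidance. AB50 comes from a least-squares dose–effect regression line.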

[3] = tested on: Rattus norvegicus; assay: In vivo ability (10.0 mg/kg) was to antagonize serotonin syndrome in rat; type: functional; summary of the method: as §1
[4] = tested on: Rattus norvegicus; assay: Compound was tested for antagonism of apomorphine-induced stereotyped behavior, after intraperitoneal dosing; NA is Inactive; type: functional, organism-based
Summary of the method: (§3)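 High-dose apomorphine-induced stereotyped behavior procedure. Test agents were given ip at doses up to 60 mg/kg.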

[5] = tested on: Rattus norvegicus; assay: Compound was tested for antagonism of apomorphine-induced climbing behavior, after intraperitoneal dosing; type: functional; details: ip
[6] = organism: Rattus norvegicus; assay: Anti psychotic activity was evaluated from the ability to block discrete trial conditioned avoidance response (CAR) of rats (95%CI) from 37-73; type: functional
Summary of the method: (§4)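 Discrete-trial conditioned avoidance in male CD rats kept at about 400–450 g body weight. Dosing was ip or po, 30 min before testing, with at least five rats per dose (20 or 40 mg/kg, or a dose range). Computer recorded intertrial, avoidance and escape responses and no-response trials. Avoidance-block trials were taken as % of total trials, with control avoidance set at 100%. AB50 came from a least-squares dose-effect regression line.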

[7] = target: D(2) dopamine receptor (Rattus norvegicus, UniProt P61169); assay: In vitro ability to inhibit [3H]spiperone binding to Dopamine receptor D2 of rat limbic structures.; type: tissue-based, Limbic system
[8] = tested on: Rattus norvegicus; assay: Compound was tested for antagonism of apomorphine-induced climbing behavior, after intraperitoneal dosing.; type: functional; details: ip
[9] = organism: Rattus norvegicus; assay: Anti-psychotic activity from the ability to block discrete trial conditioned avoidance response (CAR) of rats.; type: functional; summary of the method: as §4
[10] = target: T1, 5-hydroxytryptamine receptor 1A (Rattus norvegicus, UniProt P19327); assay: In vitro ability to inhibit [3H]-8-OH-DPAT binding to 5-hydroxytryptamine 1A receptor of rat hippocampus and value ranges from 15 - 31; type: tissue-based
T1 sequence (P19327 whole entry): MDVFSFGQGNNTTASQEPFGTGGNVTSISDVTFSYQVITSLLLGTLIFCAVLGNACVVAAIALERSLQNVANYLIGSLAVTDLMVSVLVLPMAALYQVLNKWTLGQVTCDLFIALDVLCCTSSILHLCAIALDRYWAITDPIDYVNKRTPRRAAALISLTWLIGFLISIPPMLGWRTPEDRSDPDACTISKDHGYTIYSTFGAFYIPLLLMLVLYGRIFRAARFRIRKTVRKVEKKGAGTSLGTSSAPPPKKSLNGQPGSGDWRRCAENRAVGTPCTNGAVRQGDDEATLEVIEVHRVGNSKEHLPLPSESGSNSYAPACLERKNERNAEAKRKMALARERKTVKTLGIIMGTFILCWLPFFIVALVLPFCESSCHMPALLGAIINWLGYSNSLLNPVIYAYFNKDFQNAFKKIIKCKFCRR

[11] = target: D(2) dopamine receptor (Rattus norvegicus) (UniProt P61169); assay: Inhibition of [3H]-spiperone binding to dopamine receptor D2 of rat limbic structures at 1 uM.; details: Limbic system
[12] = tested on: Rattus norvegicus; assay: Compound was tested for antagonism of apomorphine-induced stereotyped behavior, after intraperitoneal dosing and value ranges from 37.28 - 52.78; type: functional; details: ip; summary of the method: as §3
[13] = target: D(2) dopamine receptor (Rattus norvegicus) (UniProt P61169); assay: Inhibition of [3H]spiperone binding to Dopamine receptor D2 of rat limbic structures; type: tissue-based; set-up: concentration or dose not given beside the values; details: Limbic system, concentration not given here
[14] = target: T2, 5-hydroxytryptamine receptor 1A (Rattus norvegicus) (UniProt P19327); assay: In vitro ability to inhibit [3H]8-OH-DPAT binding to 5-hydroxytryptamine 1A receptor of rat hippocampus at 1 uM; type: tissue-based
T2 sequence (whole entry): T1 sequence (P19327 whole entry)

[15] = organism: Rattus norvegicus; assay: Anti psychotic activity was evaluated from the ability to block discrete trial conditioned avoidance response (CAR) of rats and value ranges from 37 - 73; type: functional; summary of the method: as §4
[16] = Partition coefficient (logP); type: physicochemical; details: octanol/water
[17] = tested on: Rattus norvegicus; assay: Compound was tested for antagonism of apomorphine-induced climbing behavior, after intraperitoneal dosing; 1-23; type: functional; details: ip
[18] = target: T1, 5-hydroxytryptamine receptor 1A; assay: In vitro ability to inhibit [3H]8-OH-DPAT binding to 5-hydroxytryptamine 1A receptor of rat hippocampus ([…]) from 12 to 17; type: tissue-based
[19] = tested on: Rattus norvegicus; assay: In vivo ability (10.0 mg/kg) was to antagonize serotonin syndrome; type: functional
[20] = tested on: Rattus norvegicus; assay: Compound was tested for antagonism of apomorphine-induced climbing behavior, after intraperitoneal dosing; 7-101; type: functional; details: ip
[21] = target: Adrenergic receptor alpha-2 (Rattus norvegicus) (UniProt P22086+P19328+P22909); assay: Percent inhibition of Alpha-2 adrenergic receptor at 1 uM; type: protein assay
[22] = target: T1, 5-hydroxytryptamine receptor 1A; assay: In vitro ability to inhibit [3H]8-OH-DPAT binding to 5-hydroxytryptamine 1A receptor of rat hippocampus ([…]) from 391-841; type: tissue-based
[23] = target: GABA-A receptor; anion channel (Rattus norvegicus) (UniProt O09028+P15431+P18506+P18508+P19969+P20236+P23574+P23576+P28471+P28473+P30191+P62813+P63079+P63138+Q91ZM7+Q9ES14); assay: Percent inhibition of GABA-A benzodiazepine receptor at 1 uM; type: protein-complex assay
Summary of the method: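 Male Sprague-Dawley rat brain (cerebellum and pons-medulla removed) was homogenized in 0.32 M sucrose to give a 30000g pellet, resuspended in Tris-HCl pH 7.5. Membranes were incubated with 1.5×10^-9 M [³H]diazepam (2.0 mL final) for 30 min at 4 °C, GF/C filtered, washed ice-cold and scintillation counted. Nonspecific binding was taken with 3×10^-6 M cold diazepam. Drug was tested at 1 μM.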

[24] = target: Adrenergic receptor beta (Rattus norvegicus) (UniProt P18090+P10608+P26255); assay: Percent inhibition of Beta adrenergic receptor at 1 uM; type: protein assay
[25] = target: Adrenergic receptor alpha-1 (Rattus norvegicus) (UniProt P15823+P23944+P43140); assay: Percent inhibition of Alpha-1 adrenergic receptor at 1 uM; type: protein assay
[26] = organism: Rattus norvegicus; assay: Percent inhibition of QNB receptor at 1 uM
[27] = tested on: Rattus norvegicus; assay: Compound was tested for antagonism of apomorphine-induced stereotyped behavior, after intraperitoneal dosing; NA= Inactive; type: functional, organism-based; summary of the method: as §3
[28] = tested on: Rattus norvegicus; assay: In vivo ability (40.0 mg/kg) was to elicit serotonin syndrome; type: functional
[29] = target: D(2) dopamine receptor (Rattus norvegicus) (UniProt P61169); assay: In vitro percent inhibition of [3H]spiperone binding to Dopamine receptor D2 of rat limbic structures at 1 uM; type: tissue-based; details: Limbic system
[30] = organism: Rattus norvegicus; assay: as §2; type: functional; summary of the method: as §4; remark: listed apart in the source
[31] = target: T1, 5-hydroxytryptamine receptor 1A; assay: In vitro ability to inhibit [3H]8-OH-DPAT binding to 5-hydroxytryptamine 1A receptor of rat hippocampus and the value ranges from 245 to 736; type: tissue-based
[32] = target: T1, 5-hydroxytryptamine receptor 1A; assay: In vitro ability to inhibit [3H]8-OH-DPAT binding to 5-hydroxytryptamine 1A receptor of rat hippocampus and value ranges from 6 - 13; type: tissue-based
[33] = organism: Rattus norvegicus; assay: Anti psychotic activity was evaluated from the ability to block discrete trial conditioned avoidance response (CAR) of rats, value ranges from 32-71.; type: functional; summary of the method: as §4
[34] = target: T1, 5-hydroxytryptamine receptor 1A; assay: In vitro ability to inhibit [3H]8-OH-DPAT binding to 5-hydroxytryptamine 1A receptor of rat hippocampus and the value ranges from 12 to 20.; type: tissue-based
[35] = target: T2, 5-hydroxytryptamine receptor 1A (Rattus norvegicus); assay: In vitro ability to inhibit [3H]-8-OH-DPAT binding to 5-hydroxytryptamine 1A receptor of rat hippocampus at 1 uM; type: tissue-based
[36] = organism: Rattus norvegicus; assay: Anti psychotic activity was evaluated from the ability to block discrete trial conditioned avoidance response (CAR) of rats. (95%CI); 39 to 53; type: functional; summary of the method: as §4
[37] = target: T1, 5-hydroxytryptamine receptor 1A; assay: In vitro ability to inhibit [3H]8-OH-DPAT binding to 5-hydroxytryptamine 1A receptor of rat hippocampus and the value ranges from 25 - 84; type: tissue-based
[38] = tested on: Rattus norvegicus; assay: Compound was tested for antagonism of apomorphine-induced stereotyped behavior, after intraperitoneal dosing.; type: functional; details: ip; summary of the method: as §3
[39] = organism: Rattus norvegicus; assay: Anti psychotic activity was evaluated from the ability to block discrete trial conditioned avoidance response (CAR) of rats and the value ranges from 32-61; type: functional; summary of the method: as §4
[40] = tested on: Rattus norvegicus; assay: Compound was tested for antagonism of apomorphine-induced climbing behavior, after intraperitoneal dosing; 1.29-27.21; type: functional; details: ip
[41] = target: T1, 5-hydroxytryptamine receptor 1A; assay: In vitro ability to inhibit [3H]8-OH-DPAT binding to 5-hydroxytryptamine 1A receptor of rat hippocampus and value ranges from 27 - 42; type: tissue-based
[42] = target: T1, 5-hydroxytryptamine receptor 1A; assay: In vitro ability to inhibit [3H]8-OH-DPAT binding to 5-hydroxytryptamine 1A receptor of rat hippocampus and the value ranges from 48 to 59; type: tissue-based

Chain of D(2) dopamine receptor (Rattus norvegicus) (P61169 whole entry): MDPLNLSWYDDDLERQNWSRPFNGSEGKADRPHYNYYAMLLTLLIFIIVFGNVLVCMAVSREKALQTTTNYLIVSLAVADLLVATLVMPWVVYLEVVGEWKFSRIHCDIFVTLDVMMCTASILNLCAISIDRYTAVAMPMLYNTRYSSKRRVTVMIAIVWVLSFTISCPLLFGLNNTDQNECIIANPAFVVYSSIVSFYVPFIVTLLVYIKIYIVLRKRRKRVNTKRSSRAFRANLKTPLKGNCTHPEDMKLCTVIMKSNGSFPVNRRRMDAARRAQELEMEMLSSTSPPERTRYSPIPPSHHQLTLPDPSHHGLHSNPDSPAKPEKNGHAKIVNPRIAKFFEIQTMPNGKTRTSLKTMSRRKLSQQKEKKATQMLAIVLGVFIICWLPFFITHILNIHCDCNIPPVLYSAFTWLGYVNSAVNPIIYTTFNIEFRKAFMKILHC
Chain of D(2) dopamine receptor (P61169 whole entry): as above

SMILES: O=C1c2ccccc2S(=O)(=O)N1CCCCN1CCN(c2ncccn2)CC1 [IPSAPIRONE]
- Mean [1]: 2.4
- AB50 [2]: 42 mg/kg
- Mean [3]: 8.4
- ED50 [4]: inactive
- ED50 [5]: 26 mg/kg

SMILES: Cl.O=C1C2C3CCC(O3)C2S(=O)(=O)N1CCCCN1CCN(c2nccnc2Cl)CC1 (stereo not given)
- AB50 [6]: 48 mg/kg
- Ki [7]: 3300 nM

SMILES: Cl.Cl.O=C1C2C3CCC(O3)C2S(=O)(=O)N1CCCCN1CCN(c2cccc(C(F)(F)F)c2)CC1 (stereo not given)
- ED50 [8]: 11.5 mg/kg
- AB50 [9]: 40 mg/kg
- Ki [10]: 22 nM
- inhibition [11]: 0%
- ED50 [12]: 44.4 mg/kg

SMILES: Cl.Cl.O=C1C2C3CCC(O3)C2S(=O)(=O)N1CCCCN1CCN(c2cnccn2)CC1 (stereo not given)
- inhibition [13]: 0%
- inhibition [14]: 25%
- AB50 [15]: 48 mg/kg
- logP [16]: 1.14

SMILES: CN1CCN(C2=Nc3cc(Cl)ccc3Nc3ccccc32)CC1 [CLOZAPINE]
- ED50 [17]: 4.55 mg/kg

SMILES: Cl.O=C1C2C3C=CC(C4CC34)C2S(=O)(=O)N1CCCCN1CCN(c2cncc(Cl)n2)CC1 (stereo not given)
- AB50 [9]: 40 mg/kg
- Ki [18]: 14 nM

SMILES: Cl.O=C1C2C3CCC(O3)C2S(=O)(=O)N1CCCCN1CCN(c2cncc(Cl)n2)CC1 (stereo not given)
- Mean [19]: 12.3
- ED50 [20]: 27 mg/kg
- inhibition [21]: 21%
- Ki [22]: 550 nM
- AB50 [9]: 34 mg/kg
- inhibition [23]: 0%
- inhibition [24]: 8%
- inhibition [25]: 6%
- inhibition [26]: 0%
- ED50 [27]: inactive
- Mean [28]: 2.1
- logP [16]: 1.64
- inhibition [29]: 36%

SMILES: Cl.Cl.O=C1C2C3C=CC(C3)C2S(=O)(=O)N1CCCCN1CCN(c2ncccn2)CC1 (stereo not given)
- AB50 [30]: 45 mg/kg
- Ki [31]: 434 nM

SMILES: Cl.Cl.O=C1c2ccccc2S(=O)(=O)N1CCCCN1CCN(c2cnccn2)CC1
- AB50 [9]: 40 mg/kg
- inhibition [11]: 43%
- Ki [32]: 9 nM

SMILES: Cl.Cl.O=C1C2C3CCC(C3)C2S(=O)(=O)N1CCCCN1CCN(c2cccc(C(F)(F)F)c2)CC1 (stereo not given)
- AB50 [33]: 43 mg/kg
- inhibition [13]: 97%
- Ki [34]: 16 nM

SMILES: Cl.O=C1C2C3CCC(C3)C2S(=O)(=O)N1CCCCN1CCN(c2cncc(Cl)n2)CC1 (stereo not given)
- inhibition [13]: 32%
- inhibition [35]: 51%
- AB50 [36]: 45 mg/kg

SMILES: Cl.Cl.Cl.O=C1C2C3CCC(C3)C2S(=O)(=O)N1CCCCN1CCN(c2cccc(Cl)c2)CC1 (stereo not given)
- inhibition [13]: 98%
- Ki [37]: 45 nM
- ED50 [38]: 34 mg/kg
- AB50 [39]: 41 mg/kg
- ED50 [40]: 16 mg/kg

SMILES: Cl.Cl.Cl.O=C1C2C3CCC(O3)C2S(=O)(=O)N1CCCCN1CCN(c2cccc(Cl)c2)CC1 (stereo not given)
- AB50 [9]: 40 mg/kg
- Ki [41]: 34 nM
- inhibition [11]: 55%

SMILES: Cl.Cl.O=C1C2C3CCC(C3)C2S(=O)(=O)N1CCCCN1CCN(c2ncccn2)CC1 (stereo not given)
- inhibition [13]: 36%
- AB50 [9]: 40 mg/kg
- Ki [42]: 53 nM
- logP [16]: 1.72
